Rows were chosen to be rich in hits. Some 2.2% of all compounds tested hit in one or more screens of this group.
DENV2 CPE: inhibitors of DENV2 cytopathic effect | DENV2-infected cells, cytopathic effect rescue, plate reader | CPE inhibition, % at 9.99 µM | actives 1.7% (n = 350,000) | AID 651640; in the data active = CPE inhibition above about 20%, passing the limit was not always enough; inconclusive = no clear call, values can overlap the other calls; tested in BHK-21 cells
Statin myotox sup: suppression of simvastatin myotoxicity; C2C12 myotubes + simvastatin, ATP luminescence, 48 h; scaled: DMSO 0, geranylgeraniol control 100; rescue of ATP level, % at 7.49 µM; actives 0.78% (n = 330,000); AID 602340;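 active = mean ATP rescue above about 67%, or every replicate alone reaching that limit, limit read from the data, passing the limit was not always enough; inconclusive = no clear call, values can overlap the other calls; inactive = mean under the limit and some replicate under it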;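 note: myotubes were challenged with 10 µM simvastatin during compound exposure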
E-sel inducer: E-selectin induction on HUVECs. AID 686992. actives 0.37% (n = 260,000). activation, % at 7.58 µM. HUVEC E-selectin immunofluorescence imaging; normalized: neutral wells 0, TNF-alpha wells 100;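 active = mean E-selectin-positive cell signal at least 10% of the positive control, reached in at least 60% of replicates, without over 20% cell loss; inconclusive = no rule given, readout overlaps actives, possibly toxicity-flagged; inactive = the rest, including those meeting only one limit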
Target sequence (P16581 whole entry, looked up): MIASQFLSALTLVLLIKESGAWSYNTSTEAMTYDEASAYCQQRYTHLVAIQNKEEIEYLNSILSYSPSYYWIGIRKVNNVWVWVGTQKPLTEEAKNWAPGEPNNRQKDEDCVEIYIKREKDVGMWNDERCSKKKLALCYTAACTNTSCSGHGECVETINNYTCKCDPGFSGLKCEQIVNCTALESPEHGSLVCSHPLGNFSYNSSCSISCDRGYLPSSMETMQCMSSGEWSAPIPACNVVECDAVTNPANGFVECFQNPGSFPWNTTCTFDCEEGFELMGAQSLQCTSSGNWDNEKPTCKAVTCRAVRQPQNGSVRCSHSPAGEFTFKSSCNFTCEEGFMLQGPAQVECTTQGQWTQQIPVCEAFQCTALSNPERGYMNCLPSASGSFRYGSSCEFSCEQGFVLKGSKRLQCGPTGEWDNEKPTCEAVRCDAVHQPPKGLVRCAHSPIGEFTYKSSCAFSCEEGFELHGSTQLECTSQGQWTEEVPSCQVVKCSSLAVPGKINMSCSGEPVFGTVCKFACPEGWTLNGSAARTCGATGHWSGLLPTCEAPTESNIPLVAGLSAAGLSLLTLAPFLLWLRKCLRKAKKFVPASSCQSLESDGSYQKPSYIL
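Assay system: HUVEC, human umbilical vein endothelial cells / Amount: 3,000 HUVEC/well / Controls: TNF-alpha positive control, DMSO neutral control / Compound dosing: single concentration / Medium: EGM-2 over gelatin coat / Evaluation: percent E-selectin-positive cells / Signal: immunofluorescence imaging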
Hits are given with their value; 0 = inactive; ? = inconclusive; - = not tested or not shown.

SMILES	DENV2 CPE	Statin myotox sup	E-sel inducer
N#CCCn1cc(C(=O)CN2C(=O)NC3(CCCCCC3)C2=O)c2ccccc21	0	0	-
CCCC(=O)Nc1ccc2c(c1)OC[C@@H](C)N(C(=O)c1ccccn1)C[C@H](C)[C@H](OC)CN(C)C2=O	0	0	0
CC(C)c1cc(-c2cc(C(=O)NCc3ccccc3)on2)nc(NC2CCCC2)n1	22.0	0	0
C[C@H]1CN([C@@H](C)CO)C(=O)c2cc(NS(=O)(=O)c3ccc(F)cc3)ccc2O[C@H]1CN(C)C	0	0	0
CNC(=O)C[C@H]1CC[C@@H]2[C@H](COc3ccc(NC(=O)Nc4c(C)noc4C)cc3C(=O)N2C)O1	0	0	0
O=C(Nc1ccc(F)cc1F)NC1CC(=O)N(Cc2ccccc2)C1 (centres undefined)	-	86	-
C[C@@H]1CCCCO[C@@H](CN(C)S(=O)(=O)c2ccc(F)cc2)[C@@H](C)CN([C@H](C)CO)C(=O)c2cc(NS(C)(=O)=O)ccc2O1	0	0	0
CS(=O)(=O)N1CCc2cc(C(=O)N3CCN(c4ccccc4)CC3)ccc21	23	0	0
C[C@@H]1CN([C@@H](C)CO)C(=O)c2cccc(NS(=O)(=O)c3cn(C)cn3)c2O[C@H]1CN(C)Cc1ccc(-c2ccccc2)cc1	0	0	0
CCCC(=O)Nc1ccc2c(c1)C(=O)N(C)[C@H]1CC[C@@H](CC(=O)NCC3CC3)O[C@@H]1CO2	?	0	0
CCC(=O)Nc1ccc2c(c1)OC[C@@H](C)N(C(=O)CC)C[C@H](C)[C@@H](OC)CN(C)C2=O	-	0	0
CC(C)NC(=O)N(C)C[C@@H]1OCCCC[C@H](C)Oc2ccc(NS(=O)(=O)c3cccs3)cc2C(=O)N([C@@H](C)CO)C[C@@H]1C	0	-	-
CN1c2ccc(C#Cc3cccnc3)cc2[C@@H]2[C@@H](CCN2C(=O)C2CCCC2)[C@@H]1CO	?	-	0
C[C@H]1CCCCO[C@H](CN(C)Cc2ccc3c(c2)OCO3)[C@@H](C)CN([C@@H](C)CO)C(=O)c2cc(NC(=O)CCCN(C)C)ccc2O1	0	0	0
COc1ccc(CN(C)C[C@H]2OCCCC[C@@H](C)Oc3ccc(NS(=O)(=O)c4c(C)noc4C)cc3C(=O)N([C@@H](C)CO)C[C@@H]2C)cc1	?	-	0
O=C(Cc1ccc(NC(=O)C2CCCN(C(=O)C3CC3)C2)cc1)Nc1cccc(C(=O)N2CCCC2)c1 (centres undefined)	62	0	0
C[C@@H]1CN([C@H](C)CO)C(=O)c2cc(NS(C)(=O)=O)ccc2O[C@@H](C)CCCCO[C@H]1CN(C)S(=O)(=O)c1ccc(F)cc1	27	0	0
COCC(=O)N1C[C@H](C)[C@H](OC)CN(C)C(=O)c2ccc(NC(=O)C3CCC3)cc2OC[C@H]1C	0	0	0
CCCC(=O)Nc1ccc2c(c1)C(=O)N(C)C[C@@H](OC)[C@H](C)CN(C(=O)c1ccccn1)[C@H](C)CO2	0	0	0
COc1ccc2c3c(n(C)c2c1)[C@H](CO)NCC31CCN(Cc2ccccc2F)CC1	31	-	0
Cc1ccc(S(=O)(=O)Nc2ccc3c(c2)C(=O)N([C@@H](C)CO)C[C@H](C)[C@H](CN(C)C)OCCCC[C@@H](C)O3)cc1	-	0	0
CS(=O)(=O)N(CC(=O)NCc1ccco1)c1ccc(OCc2ccccc2)cc1	0	123.1	0
C=CCOc1cccc(C2C(C(=O)c3ccco3)=C(O)C(=O)N2Cc2ccncc2)c1 (centres undefined)	-	0	-
C[C@H](CO)N1C[C@H](C)[C@@H](CN(C)CC2CCCCC2)Oc2c(NC(=O)C3CC3)cccc2C1=O	0	0	0
C[C@@H]1CN([C@@H](C)CO)S(=O)(=O)c2ccc(C3=CCCCC3)cc2O[C@H]1CN(C)C(=O)C1CCC1	0	0	0
SMILES	DENV2 CPE	Statin myotox sup	E-sel inducer
N#C[C@@H]1[C@H](c2ccc(-c3ccc(F)cc3)cc2)[C@H](CO)N1c1nc(-c2ccccc2)cs1	0	0	0
O=c1cc(N2CCN(c3ccccc3)CC2)[nH]c(=O)n1C1CCCCC1	-	0	-
C[C@@H]1CN([C@H](C)CO)C(=O)c2cccc(NS(=O)(=O)c3ccccc3)c2O[C@@H]1CN(C)S(=O)(=O)c1cn(C)cn1	0	0	0
CC1CN(S(=O)(=O)c2ccc(F)cc2)CN1C(=O)N1CCOCC1 (centres undefined)	0	0	-
N#CCc1ccc(NC(=O)c2cc(S(=O)(=O)N3CCOCC3)ccc2Cl)cc1	60.1	0	0
C/C=C/c1ccc2c(c1)O[C@H](CN(C)C(=O)CN1CCOCC1)[C@@H](C)CN([C@H](C)CO)S2(=O)=O	0	0	0
CCOC(=O)c1ccc(NC(=O)c2nc[nH]c2C(=O)NC[C@@H](C)O)cc1	0	0	0
CCNC(=O)C[C@@H]1CC[C@@H]2[C@@H](COc3ccc(NC(=O)c4cccc(OC)c4)cc3C(=O)N2C)O1	0	0	0
Cc1cccc(N2CCN(c3nc4ccc(Cl)cc4n4cnnc34)CC2)c1C	0	0	152
CNC[C@H]1Oc2ccc(NC(=O)Nc3ccc(OC)cc3)cc2CC(=O)N([C@@H](C)CO)C[C@@H]1C	0	0	-
C[C@@H]1CN([C@@H](C)CO)C(=O)c2cccc(NC(=O)c3nc4ccccc4s3)c2O[C@@H]1CN(C)C(=O)NC1CCCCC1	0	0	0
CC(C)CC#Cc1ccc2c(c1)O[C@H](CN(C)C(=O)c1ccccc1F)[C@@H](C)CN([C@@H](C)CO)S2(=O)=O	32	0	0
CC(C)NC(=O)Nc1ccc2c(c1)CC(=O)N([C@@H](C)CO)C[C@H](C)[C@@H](CN(C)C)O2	0	0	0
CCCNC(=O)OC1CC2CC1[C@H]1CCCCN1C2=O (some centres undefined)	29.3	-	0
O=C(C[C@@H]1CC[C@H]2[C@@H](COC[C@@H](O)CN2C(=O)c2ccncc2)O1)Nc1ccc(-c2ccccc2)cc1	20.9	0	0
O=C(Nc1ccc(F)cc1F)C1CC(=O)N(Cc2ccccc2)C1 (centres undefined)	?	0	-
C[C@@H]1CN([C@H](C)CO)C(=O)CCCn2nncc2CO[C@H]1CN(C)C(=O)Nc1cccc(C(F)(F)F)c1	0	0	0
CCCC(=O)Nc1ccc2c(c1)OC[C@H](C)N(CCC(F)(F)F)C[C@H](C)[C@@H](OC)CN(C)C2=O	30.5	-	0
COC(=O)[C@H](Cc1ccccc1)NC(=O)Cn1cnc2c(OCc3ccccc3)ncnc21	0	0	0
CSc1ccc(NC(=O)NCCN2CCc3ccccc3C2)cc1	-	0	-
COc1ccc(CN(C)C[C@@H]2OCCCC[C@H](C)Oc3ccc(NS(=O)(=O)c4ccc(F)cc4)cc3C(=O)N([C@@H](C)CO)C[C@H]2C)cc1	59	-	-
C[C@H](CO)N1C[C@H](C)[C@H](CN(C)C(=O)c2cccc(F)c2)Oc2cc(-c3cncnc3)ccc2S1(=O)=O	0	0	0
N#CC1CN(C(c2ccccc2)c2ccccc2)C1	0	107	0
C[C@@H]1CN([C@@H](C)CO)S(=O)(=O)c2ccc(C#CCN(C)C)cc2O[C@H]1CN(C)Cc1ccccc1	23.8	0	0
Cc1noc(C)c1S(=O)(=O)N(C)C[C@@H]1Oc2ccc(NC(=O)CCCCCC(=O)Nc3ccccc3N)cc2CC(=O)N([C@H](C)CO)C[C@H]1C	0	-	0

Screening results as filed in PubChem BioAssay.
